Experimental data: ChEMBL document CHEMBL3244382, “Structural requirements for antileukemic activity among the naturally occurring and semisynthetic maytansinoids” (J Med Chem, 1978)
Converted amounts (≈) assume the structure as drawn. The source made the active and inactive calls.

Tests used:
[1] = system: Mus musculus; assay: Toxicity in PS mouse allografted with mouse P388 cells assessed as change in body weight at 3.1 ug/kg relative to control; type: organism-based; conditions: in vivo, 0.0031 mg/kg
Procedure, shortened: (§1)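 P388 (PS) leukemia in mice, 6 mice per dose group. Weight change is the difference in grams between treated and control animals. Survivors are recorded on toxicity day, normally 4 days after the first injection.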

[2] = system: Mus musculus; assay: Toxicity in PS mouse allografted with mouse P388 cells assessed as survival at 50 ug/kg after 4 days; type: organism-based; conditions: in vivo, 0.05 mg/kg, 96 h
Procedure, shortened: (§2)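 PS (P388) leukemic mice, six started per dose group. Toxicity scored as survivors on the toxicity day over the number of mice started. The toxicity day is normally 4 days after the first injection.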

[3] = system: Mus musculus; assay: Toxicity in PS mouse allografted with mouse P388 cells assessed as survival at 100 ug/kg after 4 days; type: organism-based; conditions: in vivo, 0.1 mg/kg, 96 h; procedure, shortened: as §2
[4] = system: Mus musculus; assay: Toxicity in PS mouse allografted with mouse P388 cells assessed as survival at 25 ug/kg after 4 days; type: organism-based; conditions: in vivo, 0.025 mg/kg, 96 h; procedure, shortened: as §2
[5] = system: Mus musculus; assay: Toxicity in PS mouse allografted with mouse P388 cells assessed as survival at 12.5 ug/kg after 4 days; type: organism-based; conditions: in vivo, 0.0125 mg/kg, 96 h; procedure, shortened: as §2
[6] = system: Mus musculus; assay: Toxicity in PS mouse allografted with mouse P388 cells assessed as survival at 6.2 ug/kg after 4 days; type: organism-based; conditions: in vivo, 0.0062 mg/kg, 96 h; procedure, shortened: as §2
[7] = system: Mus musculus; assay: Toxicity in PS mouse allografted with mouse P388 cells assessed as survival at 3.1 ug/kg after 4 days; type: organism-based; conditions: in vivo, 0.0031 mg/kg, 96 h; procedure, shortened: as §2
[8] = system: Mus musculus; assay: Toxicity in PS mouse allografted with mouse P388 cells assessed as survival at 200 ug/kg after 4 days; type: organism-based; conditions: in vivo, 0.2 mg/kg, 96 h; procedure, shortened: as §2
[9] = system: Mus musculus; assay: Toxicity in PS mouse allografted with mouse P388 cells assessed as survival at 400 ug/kg after 4 days; type: organism-based; conditions: in vivo, 0.4 mg/kg, 96 h; procedure, shortened: as §2
[10] = system: Mus musculus; assay: Toxicity in PS mouse allografted with mouse P388 cells assessed as change in body weight at 100 ug/kg relative to control; type: organism-based; conditions: in vivo, 0.1 mg/kg; procedure, shortened: as §1
[11] = system: Mus musculus; assay: Toxicity in PS mouse allografted with mouse P388 cells assessed as change in body weight at 50 ug/kg relative to control; type: organism-based; conditions: in vivo, 0.05 mg/kg; procedure, shortened: as §1
[12] = system: Mus musculus; assay: Toxicity in PS mouse allografted with mouse P388 cells assessed as change in body weight at 25 ug/kg relative to control; type: organism-based; conditions: in vivo, 0.025 mg/kg; procedure, shortened: as §1
[13] = system: Mus musculus; assay: Toxicity in PS mouse allografted with mouse P388 cells assessed as change in body weight at 12.5 ug/kg relative to control; type: organism-based; conditions: in vivo, 0.0125 mg/kg; procedure, shortened: as §1
[14] = system: Mus musculus; assay: Toxicity in PS mouse allografted with mouse P388 cells assessed as change in body weight at 6.2 ug/kg relative to control; type: organism-based; conditions: in vivo, 0.0062 mg/kg; procedure, shortened: as §1
[15] = system: Mus musculus; assay: Toxicity in PS mouse allografted with mouse P388 cells assessed as change in body weight at 200 ug/kg relative to control; type: organism-based; conditions: in vivo, 0.2 mg/kg; procedure, shortened: as §1
[16] = system: Mus musculus; assay: Toxicity in PS mouse allografted with mouse P388 cells assessed as change in body weight at 400 ug/kg relative to control; type: organism-based; conditions: in vivo, 0.4 mg/kg; procedure, shortened: as §1
[17] = system: P388; assay: Antitumor activity against mouse P388 cells allografted in PS mouse assessed as median survival time at 100 ug/kg relative to control; type: functional
Procedure, shortened: (§3)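 P388 leukemia (PS) in mice, six mice started per dose group. Read-out is T/C: median survival time of the treated group divided by that of the untreated control group, expressed as a percent. The NIH protocol counts a compound as active when T/C > 125%.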

[18] = system: P388; assay: Antitumor activity against mouse P388 cells allografted in PS mouse assessed as median survival time at 50 ug/kg relative to control; type: functional; procedure, shortened: as §3
[19] = system: P388; assay: Antitumor activity against mouse P388 cells allografted in PS mouse assessed as median survival time at 25 ug/kg relative to control; type: functional; procedure, shortened: as §3
[20] = system: P388; assay: Antitumor activity against mouse P388 cells allografted in PS mouse assessed as median survival time at 12.5 ug/kg relative to control; type: functional; procedure, shortened: as §3
[21] = system: P388; assay: Antitumor activity against mouse P388 cells allografted in PS mouse assessed as median survival time at 6.2 ug/kg relative to control; type: functional; procedure, shortened: as §3
[22] = system: P388; assay: Antitumor activity against mouse P388 cells allografted in PS mouse assessed as median survival time at 3.1 ug/kg relative to control; type: functional; procedure, shortened: as §3
[23] = system: P388; assay: Antitumor activity against mouse P388 cells allografted in PS mouse assessed as median survival time at 200 ug/kg relative to control; type: functional; procedure, shortened: as §3
[24] = system: P388; assay: Antitumor activity against mouse P388 cells allografted in PS mouse assessed as median survival time at 400 ug/kg relative to control; type: functional; procedure, shortened: as §3
[25] = system: KB; assay: Cytotoxicity against human KB cells; type: functional; conditions: read-out: ED50 (the source's name)
[26] = biological target: Tubulin (Homo sapiens) (UniProt P68371+Q9H4B7+P0DPH7+P68366+Q13509+Q71U36+P04350+Q3ZCM7+P07437+P68363+Q9BQE3+Q6PEY2+Q13885+Q9BVA1+Q9BUF5); assay: Inhibition of brain tubulin polymerization (unknown origin) at 37 degC by spectrophotometry
[27] = system: Paracentrotus lividus; assay: Antimitotic activity against sea urchin eggs assessed as drug level causing inhibition of mitosis; type: functional; conditions: Egg
[28] = system: Mus musculus; assay: Toxicity in PS mouse allografted with mouse P388 cells assessed as change in body weight at 1.6 ug/kg relative to control; type: organism-based; conditions: in vivo, 0.0016 mg/kg; procedure, shortened: as §1
[29] = system: Mus musculus; assay: Toxicity in PS mouse allografted with mouse P388 cells assessed as survival at 1.6 ug/kg after 4 days; type: organism-based; conditions: in vivo, 0.0016 mg/kg, 96 h; procedure, shortened: as §2
[30] = system: P388; assay: Antitumor activity against mouse P388 cells allografted in PS mouse assessed as median survival time at 1.6 ug/kg relative to control; type: functional; procedure, shortened: as §3
[31] = system: Mus musculus; assay: Toxicity in PS mouse allografted with mouse P388 cells assessed as change in body weight at 0.8 ug/kg relative to control; type: organism-based; conditions: in vivo, 0.0008 mg/kg
Procedure, shortened: (§4)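 PS (P388 leukemia) mice, six per dose group. Toxicity read as the difference in grams between the weights of treated and control animals.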

[32] = system: Mus musculus; assay: Toxicity in PS mouse allografted with mouse P388 cells assessed as change in body weight at 0.4 ug/kg relative to control; type: organism-based; conditions: in vivo, 0.0004 mg/kg; procedure, shortened: as §4
[33] = system: Mus musculus; assay: Toxicity in PS mouse allografted with mouse P388 cells assessed as change in body weight at 0.2 ug/kg relative to control; type: organism-based; conditions: in vivo, 0.0002 mg/kg; procedure, shortened: as §4
[34] = system: Mus musculus; assay: Toxicity in PS mouse allografted with mouse P388 cells assessed as survival at 0.8 ug/kg after 4 days; type: organism-based; conditions: in vivo, 0.0008 mg/kg, 96 h; procedure, shortened: as §2
[35] = system: Mus musculus; assay: Toxicity in PS mouse allografted with mouse P388 cells assessed as survival at 0.4 ug/kg after 4 days; type: organism-based; conditions: in vivo, 0.0004 mg/kg, 96 h; procedure, shortened: as §2
[36] = system: Mus musculus; assay: Toxicity in PS mouse allografted with mouse P388 cells assessed as survival at 0.2 ug/kg after 4 days; type: organism-based; conditions: in vivo, 0.0002 mg/kg, 96 h; procedure, shortened: as §2
[37] = system: P388; assay: Antitumor activity against mouse P388 cells allografted in PS mouse assessed as median survival time at 0.8 ug/kg relative to control; type: functional; procedure, shortened: as §3
[38] = system: P388; assay: Antitumor activity against mouse P388 cells allografted in PS mouse assessed as median survival time at 0.4 ug/kg relative to control; type: functional; procedure, shortened: as §3
[39] = system: P388; assay: Antitumor activity against mouse P388 cells allografted in PS mouse assessed as median survival time at 0.2 ug/kg relative to control; type: functional; procedure, shortened: as §3

| Structure (SMILES) | Activity [1] [g] | Activity [2] | Activity [3] | Activity [4] | Activity [5] | Activity [6] | Activity [7] | Activity [10] [g] | Activity [11] [g] | Activity [12] [g] | Activity [13] [g] | Activity [14] [g] | T/C [17] [%] | T/C [18] [%] | T/C [19] [%] | T/C [20] [%] | T/C [21] [%] | T/C [22] [%] | EC50 [25] [µg/mL] | inhibition [26] | other results |
| --- | --- | --- | --- | --- | --- | --- | --- | --- | --- | --- | --- | --- | --- | --- | --- | --- | --- | --- | --- | --- | --- |
| COc1cc2cc(c1Cl)N(C)C(=O)CC(O)C1(C)OC1C(C)C1CC(O)(NC(=O)O1)C(OC)/C=C/C=C(\C)C2 (stereo not given) [MAYTANSINOL] | 0.9 | Non-toxic | Non-toxic | Non-toxic | Non-toxic | Non-toxic | Non-toxic | 1.2 | -0.4 | 0.5 | 1.5 | 0.5 | 105 | 112 | 94 | 102 | 102 | 102 | 0.19 (≈ 0.336 µM) | Active | Activity [8]: Non-toxic; Activity [9]: Non-toxic; Activity [15]: -1.8 g; Activity [16]: -2.6 g; T/C [23]: 112%; T/C [24]: 102%; Activity [27]: 1 ×10⁻⁵ mol/L |
| CCCS[C@]12C[C@H](OC(=O)N1)[C@@H](C)[C@@H]1O[C@@]1(C)[C@@H](OC(=O)[C@H](C)N(C)C(=O)C(C)C)CC(=O)N(C)c1cc(cc(OC)c1Cl)C/C(C)=C/C=C/[C@H]2OC | 0.6 | Non-toxic | Non-toxic | Non-toxic | Non-toxic | Non-toxic | Non-toxic | -1.6 | 0.4 | 0.7 | 0.6 | -0.1 | 127 | 118 | 101 | 95 | <80 | 97 | 0.00031 (≈ 0.000398 µM) | Active | Activity [28]: 0.8 g; Activity [29]: Non-toxic; Activity [8]: Non-toxic; Activity [9]: Non-toxic; Activity [15]: -2.4 g; Activity [16]: 0.6 g; T/C [30]: 100%; T/C [23]: 151%; T/C [24]: 151%; Activity [27]: 1 ×10⁻⁸ mol/L |
| COc1cc2cc(c1Cl)NC(=O)/C=C/[C@]1(C)O[C@H]1[C@H](C)[C@@H]1C[C@@](O)(NC(=O)O1)[C@H](OC)/C=C/C=C(\C)C2 | -0.2 | Non-toxic | Non-toxic | Non-toxic | Non-toxic | Non-toxic | Non-toxic | 1.2 | -0.3 | -0.5 | -0.5 | 0.4 | 95 | 110 | 110 | 110 | 115 | 115 | 0.019 (≈ 0.0356 µM) | Active | Activity [28]: 0 g; Activity [31]: -0.1 g; Activity [32]: 0.1 g; Activity [33]: 1 g; Activity [29]: Non-toxic; Activity [34]: Non-toxic; Activity [35]: Non-toxic; Activity [36]: Non-toxic; T/C [30]: 100%; T/C [37]: 90%; T/C [38]: 100%; T/C [39]: 100%; Activity [27]: 1 µM |
